Results taken from PMC4701204 (Chemistry & biology, 2015).
“Also recorded” adds a separate entry of the source. Blank lines part the entries; values can stand above or below the molecule they belong to.

Assays:
[1] = system: BRCA deficient and proficient cell lines; experiment: Clonogenic survival assay; format: cell-based
Method in brief: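 Clonogenic survival of BRCA-deficient and BRCA-proficient cell lines treated with test compound or olaparib. Mean ± s.e.m. of 3 independent experiments.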

AML patient cells = experiment: Clonogenic survival; format: cell-based
Method in brief: (§1)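 Colony-forming survival of BRCA-deficient and BRCA-proficient leukemia patient cells after test compound or olaparib. Each data point pools cells from 3 different patients. Mean ± s.e.m. of 3 independent experiments.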

[2] = system: BRCA1 deficient CML patient cells; experiment: Clonogenic survival; format: cell-based
Method in brief: as §1

HEK293T cells = experiment: eGFP-RAD52 foci formation after ionizing radiation; format: cell-based
Method in brief: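 HEK293T cells expressing eGFP-RAD52 treated with test compound at several concentrations and exposed to ionizing radiation. DAPI-counterstained nuclei imaged, and the percent of cells with ≥ 5 eGFP-RAD52 foci scored. Values are average ± s.e.m. of 3 independent experiments; two-tailed Student's t-test.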

[3] = system: MDA-MB-436 cells (BRCA1 deficient and BRCA1 complemented); experiment: Cell viability; format: cell-based; details: for Viability of BRCA1 deficient MDA-MB-436 cells: 3 day time course, 20 μM 6-OH-dopa
Method in brief: (§2)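 Each BRCA-deficient line tested alongside its BRCA-proficient counterpart after single-concentration test compound (olaparib or siRNA in some panels). Relative viability reported as mean ± s.e.m. of triplicates, with two-tailed Student's t-test.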

NHEJ in U20S cells = experiment: NHEJ GFP reporter assay; format: cell-based; details: 5 μM
Method in brief: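 NHEJ GFP reporter in U2OS cells, run with or without 5 μM test compound. Mean ± s.e.m. of two separate experiments, each in triplicate.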

MDA-MB-436 cells = experiment: γH2AX foci; format: cell-based; details: more pronounced in BRCA deficient cells
RAD52 = RAD52 (Homo sapiens, UniProt P43351); experiment: EMSA with excess ssDNA substrate; format: binding; details: 25 μM
Method in brief: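 RAD52 binding to an excess of Cy3-labelled ssDNA substrate in the presence of 25 μM test compound. Complexes resolved by EMSA on a non-denaturing gel.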

ssDNA = experiment: Interaction of small molecule with ssDNA; format: binding; details: Supplementary Fig. 1
[4] = system: BRCA deficient cells (VC8, HCC1937); experiment: Annexin V staining; format: cell-based; details: BRCA deficient vs proficient cells
RAD52 WT = biological target: T1, RAD52 WT (Homo sapiens, UniProt P43351); experiment: Fluorescence polarization; format: binding; details: for Inhibition of RAD52 ssDNA binding: in vitro, Supplementary Fig. 1
T1 sequence (P43351 1-418): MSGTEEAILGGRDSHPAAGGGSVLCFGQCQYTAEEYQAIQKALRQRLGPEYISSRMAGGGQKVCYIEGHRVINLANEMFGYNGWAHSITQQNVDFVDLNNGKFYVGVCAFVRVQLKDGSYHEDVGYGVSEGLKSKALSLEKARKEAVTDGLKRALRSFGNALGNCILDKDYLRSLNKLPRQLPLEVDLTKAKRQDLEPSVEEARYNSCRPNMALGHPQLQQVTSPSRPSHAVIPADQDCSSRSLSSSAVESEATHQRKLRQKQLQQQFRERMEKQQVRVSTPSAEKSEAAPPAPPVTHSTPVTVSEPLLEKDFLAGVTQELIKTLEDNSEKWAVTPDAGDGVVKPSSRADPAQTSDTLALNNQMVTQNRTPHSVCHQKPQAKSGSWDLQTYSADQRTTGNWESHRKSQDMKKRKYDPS

RAD52-ssDNA complexes = RAD52-ssDNA complexes (Homo sapiens, UniProt P43351); experiment: Dissociation of pre-formed RAD52-ssDNA complexes; format: binding; details: 30 μM, FP measured 2 min after addition
Method in brief: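 RAD52–ssDNA complexes pre-formed and equilibrated for 30 min before 30 μM test compound was added. FP read 2 min later against a DNA-only control, with mean ± s.d. of 3 independent experiments. Dissociation was also tested by EMSA on non-denaturing gels.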

SSA in U20S cells = experiment: SSA GFP reporter assay; format: cell-based; details: 5 μM
Method in brief: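 U20S cells carrying an SSA reporter exposed to test compounds at 5 μM. RAD52 siRNA versus scrambled siRNA serves as pathway control, with knockdown checked by western blot. Values are mean ± s.e.m. of triplicates, some from 3 separate experiments; two-tailed Student's t-test.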

[5] = biological target: RAD52 1-209 (ssDNA binding domain) (Homo sapiens, UniProt P43351); experiment: Fluorescence polarization
[6] = system: HCC1937 cells (BRCA1 deficient); experiment: Cell viability; format: cell-based; details: 5 μM 6-OH-dopa
Method in brief: as §2

[7] = system: BCR-ABL transformed murine hematopoietic 32Dcl3 cells expressing eGFP-RAD52; experiment: eGFP-RAD52 foci formation after cisplatin; format: cell-based; details: cisplatin treated 32Dcl3 BCR-ABL cells
Method in brief: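 Cells expressing eGFP-RAD52 pre-incubated with DMSO or test compound at several concentrations, then treated with cisplatin. Fraction of cells with eGFP-RAD52 foci scored by fluorescence microscopy. Values are mean ± s.e.m. of triplicates; two-tailed Student's t-test.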

[8] = system: CAPAN-1 cells (BRCA2 defective); experiment: Cell viability / proliferation; format: cell-based; details: 10 μM 6-OH-dopa, 20 μM olaparib
Method in brief: as §2

RecA = RecA (Escherichia coli, UniProt P0A7G6); experiment: Effect on RecA in vitro; format: biochemical; details: Supplementary Fig. 1
HR in U20S cells = experiment: HR GFP reporter assay; format: cell-based
[9] = biological target: T2, RAD52 1-209 undecamer ring (Homo sapiens, UniProt P43351); experiment: Native gel electrophoresis of RAD52 1-209 composition; format: biochemical
T2 sequence (P43351 1-209): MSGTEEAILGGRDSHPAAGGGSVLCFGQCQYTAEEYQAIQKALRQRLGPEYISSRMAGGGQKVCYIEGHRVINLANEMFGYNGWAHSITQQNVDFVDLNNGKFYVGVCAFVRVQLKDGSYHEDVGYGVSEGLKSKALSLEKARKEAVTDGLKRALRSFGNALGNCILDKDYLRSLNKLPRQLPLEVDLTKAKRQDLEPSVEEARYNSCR

[10] = biological target: T2, RAD52 1-209 undecamer ring; experiment: Light scattering of RAD52 1-209; format: biochemical
Method in brief: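 RAD52 1-209 (purified by a published method) incubated with or without test compound in 1 M or 0.15 M NaCl. Species sizes measured by light scattering. Buffer-only and compound-only controls included.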

RAD51 = RAD51 (Homo sapiens, UniProt Q06609); experiment: Fluorescence polarization; format: binding; details: in vitro, FP, 280 nM RAD51, 1 mM ATP
Method in brief: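 Human RAD51 (280 nM) with 1 mM ATP, 10 nM FAM-labelled ssDNA and varied test compound in pH 7.5 Tris buffer (25 mM NaCl, 0.5 mM MgCl2, 1 mM DTT, 0.01% NP-40, 0.1 mg/mL BSA). Incubated 30 min at room temp, then fluorescence polarization read. Inhibition of ssDNA binding taken from FP.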

[11] = system: VC8 cells (BRCA2 defective); experiment: Cell viability / proliferation; format: cell-based, Chinese hamster; details: 75 μM 6-OH-dopa
Method in brief: as §2

[12] = system: MDA-MB-436 cells complemented with BRCA1; experiment: eGFP-RAD52 foci formation after ionizing radiation; format: cell-based; details: MDA-MB-436 BRCA1 complemented
Method in brief: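 BRCA1-complemented MDA-MB-436 cells expressing eGFP-RAD52 were given test compound, then ionizing radiation, with or without IR as control. Nuclei stained with DAPI. Cells with ≥5 eGFP-RAD52 foci counted as percent of total. Mean ± s.e.m. of 3 independent experiments.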

native gel or EMSA = biological target: the molecule itself; experiment: native gel or EMSA
light scattering [13] = biological target: the molecule itself; experiment: light scattering
light scattering [14] = biological target: the molecule itself; experiment: light scattering; remark: listed apart in the source

Chain of RAD51 (Q06609 whole entry, species assumed): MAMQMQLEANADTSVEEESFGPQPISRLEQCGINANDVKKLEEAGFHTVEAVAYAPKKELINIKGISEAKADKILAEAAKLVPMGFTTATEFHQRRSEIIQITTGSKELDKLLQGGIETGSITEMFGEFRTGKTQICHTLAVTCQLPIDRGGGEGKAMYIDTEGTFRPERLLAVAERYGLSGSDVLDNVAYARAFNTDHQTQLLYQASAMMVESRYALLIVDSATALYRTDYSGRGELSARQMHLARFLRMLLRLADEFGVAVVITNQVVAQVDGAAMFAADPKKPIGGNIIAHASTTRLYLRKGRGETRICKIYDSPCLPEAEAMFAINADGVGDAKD
Chain of RecA (P0A7G6 whole entry, species assumed): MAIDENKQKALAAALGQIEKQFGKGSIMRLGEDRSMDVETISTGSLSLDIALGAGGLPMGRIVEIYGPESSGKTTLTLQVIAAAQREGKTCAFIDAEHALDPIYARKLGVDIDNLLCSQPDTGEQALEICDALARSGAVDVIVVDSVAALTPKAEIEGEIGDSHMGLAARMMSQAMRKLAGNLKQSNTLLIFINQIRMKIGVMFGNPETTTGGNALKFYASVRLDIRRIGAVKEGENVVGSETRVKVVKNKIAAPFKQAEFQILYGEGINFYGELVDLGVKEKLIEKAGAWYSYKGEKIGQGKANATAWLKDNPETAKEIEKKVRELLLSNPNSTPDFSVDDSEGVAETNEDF

Molecule: NC(Cc1cc(O)c(O)cc1O)C(=O)O (racemic) [6-OH-dopa, 6-hydroxy-DL-dopa]
Clonogenic survival of BRCA deficient cell lines [1]: inhibited the survival
Clonogenic survival of BRCA proficient cells ([1]; at the given doses): little or no effect
Colony formation by AML patient cells expressing normal levels of BRCA1/2 (AML patient cells): little effects
Survival of BRCA1 deficient CML patient cells [2]: significant reduction in the survival
eGFP-RAD52 foci (HEK293T cells): decreased the number of eGFP-RAD52 foci in a dose dependent manner
Viability of BRCA1 deficient MDA-MB-436 cells [3]: nearly identical reduction in viability
Viability of BRCA1 deficient MDA-MB-436 cells when RAD52 expression was suppressed ([3]; RAD52 siRNA): lost its ability to significantly reduce the viability
Effect on NHEJ (NHEJ in U20S cells): only slightly inhibited NHEJ
DNA damage indicated by γH2AX foci (MDA-MB-436 cells): substantial increase in DNA damage
Inhibition of RAD52 in the presence of ~100-fold excess of ssDNA substrate (RAD52): continued to inhibit RAD52
Interaction with ssDNA (ssDNA): does not interact with ssDNA
Apoptosis indicated by annexin V staining [4]: specifically increased apoptosis
IC50 (RAD52 WT): 1.1 µM
Percent lower IC50 for RAD52 WT compared to RAD52 1-209 (RAD52 WT): 31%
Dissociation of pre-formed RAD52-ssDNA complexes (RAD52-ssDNA complexes): fully dissociated RAD52-ssDNA complexes
Effect on SSA (SSA in U20S cells): consistently inhibited SSA
IC50 [5]: 1.6 µM
Viability of HCC1937 cells [6]: selectively reduced the viability
eGFP-RAD52 foci formation [7]: suppressed eGFP-RAD52 foci formation in a dose dependent manner
Proliferation of CAPAN-1 cells [8]: selectively halted the proliferation
Effect on RecA (RecA): very little effect
Effect on HR when RAD52 was suppressed (HR in U20S cells; RAD52 siRNA): had no effect on HR
Effect on HR (HR in U20S cells; U20S cells, 5 μM): little or no reduction in HR
Effect on RAD52 1-209 composition [9]: dissociates RAD52 complexes
Size of RAD52 1-209 species produced ([10]; high salt (1 M NaCl)): 48.3 kDa
Size of RAD52 1-209 species produced ([10]; low salt (0.15 M NaCl)): 48.3 kDa
Undecamers (270 kDa) converted into dimers (48.3 kDa) ([10]; low salt (0.15 M NaCl)): 100%
Effect on RAD51 (RAD51): little or no effect; also recorded: no effect
Proliferation of VC8 cells [11]: selectively halted the proliferation
eGFP-RAD52 foci [12]: inhibited eGFP-RAD52 foci

Molecule: NC(Cc1ccccc1O)C(=O)O (racemic) [DL-o-tyrosine, reference compound]
Inhibition of RAD52 ssDNA binding (RAD52 WT): failed to inhibit RAD52
Effect on RAD52 1-209 composition [9]: had no effect on RAD52 1-209 composition

Inhibition of RAD52 ssDNA binding (RAD52 WT): failed to inhibit
Molecule: N[C@H](C(=O)O)[C@H](O)c1ccc(O)c(O)c1 [L-DOPS, reference compound]
Effect on SSA (SSA in U20S cells): failed to inhibit SSA

Molecule: O=C(c1cc(Cc2n[nH]c(=O)c3ccccc23)ccc1F)N1CCN(C(=O)C2CC2)CC1 [olaparib, reference compound]
Colony formation by AML patient cells expressing normal levels of BRCA1/2 (AML patient cells): little effects
Viability of BRCA1 deficient MDA-MB-436 cells [3]: selectively reduced the viability

B1: RAD52 WT (wild-type, full-length RAD52, Histidine-tagged) (natural protein, human, UniProt P43351 1-418, looked up)
chain: MSGTEEAILGGRDSHPAAGGGSVLCFGQCQYTAEEYQAIQKALRQRLGPEYISSRMAGGGQKVCYIEGHRVINLANEMFGYNGWAHSITQQNVDFVDLNNGKFYVGVCAFVRVQLKDGSYHEDVGYGVSEGLKSKALSLEKARKEAVTDGLKRALRSFGNALGNCILDKDYLRSLNKLPRQLPLEVDLTKAKRQDLEPSVEEARYNSCRPNMALGHPQLQQVTSPSRPSHAVIPADQDCSSRSLSSSAVESEATHQRKLRQKQLQQQFRERMEKQQVRVSTPSAEKSEAAPPAPPVTHSTPVTVSEPLLEKDFLAGVTQELIKTLEDNSEKWAVTPDAGDGVVKPSSRADPAQTSDTLALNNQMVTQNRTPHSVCHQKPQAKSGSWDLQTYSADQRTTGNWESHRKSQDMKKRKYDPS
stoichiometry N (native gel or EMSA): 14

B2: RAD52 1-209 (RAD52 ssDNA binding domain, residues 1-209) (domain or fragment, human, UniProt P43351 1-209, looked up)
chain: MSGTEEAILGGRDSHPAAGGGSVLCFGQCQYTAEEYQAIQKALRQRLGPEYISSRMAGGGQKVCYIEGHRVINLANEMFGYNGWAHSITQQNVDFVDLNNGKFYVGVCAFVRVQLKDGSYHEDVGYGVSEGLKSKALSLEKARKEAVTDGLKRALRSFGNALGNCILDKDYLRSLNKLPRQLPLEVDLTKAKRQDLEPSVEEARYNSCR
stoichiometry N (light scattering [13]): 11
stoichiometry N (light scattering [14]): 2
